Assay results from ChEMBL document CHEMBL4196154, “Structure-Guided Design and Development of Potent and Selective Dual Bromodomain 4 (BRD4)/Polo-like Kinase 1 (PLK1) Inhibitors” (J Med Chem, 2018).
Calls of active or inactive are those of the source. No cut-off for these calls is given here.

Key:
[1] = molecular target: Bromodomain testis-specific protein (Homo sapiens, UniProt Q58F21); experiment: Inhibition of BRDT-BD1 (unknown origin) incubated for 1 hr by AlphaScreen biotin-JQ1 competition assay
Outline: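 BD protein at 40 nM, Ni-coated acceptor and streptavidin donor beads each 25 μg/mL. Buffer 50 mM HEPES, 150 mM NaCl, 0.1% BSA, 0.01% Tween20, pH 7.5. Compounds delivered in DMSO. Run under low light, read after 1 h at room temperature.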

[2] = molecular target: T1, Bromodomain-containing protein 4 (Homo sapiens, UniProt O60885); experiment: Inhibition of BRD4-BD1 (unknown origin) incubated for 1 hr by AlphaScreen biotin-JQ1 competition assay
[3] = molecular target: T2, Serine/threonine-protein kinase PLK1 (Homo sapiens, UniProt P53350); experiment: Inhibition of human recombinant PLK1 by Z-Lyte assay
Homo sapiens = species on record: Homo sapiens; experiment: Selectivity index, ratio of IC50 for inhibition of BRD4-BD1 (unknown origin) to IC50 for human recombinant PLK1
[4] = molecular target: Serine/threonine-protein kinase PLK2 (Homo sapiens) (UniProt Q9NYY3); experiment: Inhibition of human PLK2 expressed in mammalian expression system assessed as remaining enzyme activity at 1 uM
Outline: (§1)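 Single-concentration binding panel at 1 uM: BROMOscan (32 bromodomains) and KINOMEscan (468 kinases) competition-binding platforms. Reported as % of DMSO control.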

[5] = molecular target: T1, Bromodomain-containing protein 4; experiment: Inhibition of human BRD4-BD1 expressed in bacterial expression system assessed as remaining activity at 1 uM; outline: as §1
[6] = molecular target: T2, Serine/threonine-protein kinase PLK1; experiment: Inhibition of human PLK1 expressed in mammalian expression system assessed as remaining enzyme activity at 1 uM; outline: as §1
[7] = molecular target: Serine/threonine-protein kinase PLK3 (Homo sapiens) (UniProt Q9H4B4); experiment: Inhibition of human PLK3 expressed in mammalian expression system assessed as remaining enzyme activity at 1 uM; outline: as §1
MOLM-13 = experiment: Induction of cell cycle arrest in human MOLM13 assessed as accumulation at G1/G2 phase at 1 uM incubated for 24 hrs by propidium iodide staining based flow cytometry; type: functional
Outline: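 MOLM13 cells exposed to 1 μM compound for 24 h, then harvested, stained with propidium iodide and PI fluorescence measured on a flow cytometer for cell-cycle distribution.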

T2 sequence (P53350 whole entry): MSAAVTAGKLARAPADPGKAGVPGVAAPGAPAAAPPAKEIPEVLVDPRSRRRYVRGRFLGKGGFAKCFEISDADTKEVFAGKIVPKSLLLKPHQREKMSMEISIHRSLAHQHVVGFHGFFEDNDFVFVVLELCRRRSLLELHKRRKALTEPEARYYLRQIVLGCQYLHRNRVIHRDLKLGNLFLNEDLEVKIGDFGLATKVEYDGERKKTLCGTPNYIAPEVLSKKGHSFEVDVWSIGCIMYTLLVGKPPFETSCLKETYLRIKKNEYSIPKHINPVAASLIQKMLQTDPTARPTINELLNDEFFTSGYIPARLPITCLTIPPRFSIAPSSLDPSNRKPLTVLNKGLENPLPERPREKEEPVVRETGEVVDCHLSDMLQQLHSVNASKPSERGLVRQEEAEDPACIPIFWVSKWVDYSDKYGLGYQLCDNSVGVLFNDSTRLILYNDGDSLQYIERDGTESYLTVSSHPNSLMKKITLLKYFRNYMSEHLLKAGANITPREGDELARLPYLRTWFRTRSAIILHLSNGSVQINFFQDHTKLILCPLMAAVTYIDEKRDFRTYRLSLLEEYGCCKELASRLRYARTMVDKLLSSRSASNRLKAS
Serine/threonine-protein kinase PLK3 (Homo sapiens), sequence (Q9H4B4 whole entry, looked up): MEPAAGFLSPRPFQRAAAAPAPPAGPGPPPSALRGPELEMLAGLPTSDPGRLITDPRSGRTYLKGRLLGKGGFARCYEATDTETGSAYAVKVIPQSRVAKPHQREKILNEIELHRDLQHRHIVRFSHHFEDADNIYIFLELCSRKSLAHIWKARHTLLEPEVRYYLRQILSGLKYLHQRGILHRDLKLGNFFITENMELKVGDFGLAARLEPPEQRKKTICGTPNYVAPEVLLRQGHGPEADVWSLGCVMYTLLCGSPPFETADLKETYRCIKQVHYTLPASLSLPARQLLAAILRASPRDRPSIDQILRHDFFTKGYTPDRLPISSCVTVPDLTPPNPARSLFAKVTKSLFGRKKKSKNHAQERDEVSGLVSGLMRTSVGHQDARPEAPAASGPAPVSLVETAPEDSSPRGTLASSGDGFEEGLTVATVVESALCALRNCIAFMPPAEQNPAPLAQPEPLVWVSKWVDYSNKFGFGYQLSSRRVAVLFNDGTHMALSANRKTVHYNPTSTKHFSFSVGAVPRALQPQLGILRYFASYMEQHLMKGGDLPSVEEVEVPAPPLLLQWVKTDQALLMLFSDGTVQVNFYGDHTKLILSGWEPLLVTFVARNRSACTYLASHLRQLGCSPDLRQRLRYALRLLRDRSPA
Serine/threonine-protein kinase PLK2 (Homo sapiens), sequence (Q9NYY3 whole entry, looked up): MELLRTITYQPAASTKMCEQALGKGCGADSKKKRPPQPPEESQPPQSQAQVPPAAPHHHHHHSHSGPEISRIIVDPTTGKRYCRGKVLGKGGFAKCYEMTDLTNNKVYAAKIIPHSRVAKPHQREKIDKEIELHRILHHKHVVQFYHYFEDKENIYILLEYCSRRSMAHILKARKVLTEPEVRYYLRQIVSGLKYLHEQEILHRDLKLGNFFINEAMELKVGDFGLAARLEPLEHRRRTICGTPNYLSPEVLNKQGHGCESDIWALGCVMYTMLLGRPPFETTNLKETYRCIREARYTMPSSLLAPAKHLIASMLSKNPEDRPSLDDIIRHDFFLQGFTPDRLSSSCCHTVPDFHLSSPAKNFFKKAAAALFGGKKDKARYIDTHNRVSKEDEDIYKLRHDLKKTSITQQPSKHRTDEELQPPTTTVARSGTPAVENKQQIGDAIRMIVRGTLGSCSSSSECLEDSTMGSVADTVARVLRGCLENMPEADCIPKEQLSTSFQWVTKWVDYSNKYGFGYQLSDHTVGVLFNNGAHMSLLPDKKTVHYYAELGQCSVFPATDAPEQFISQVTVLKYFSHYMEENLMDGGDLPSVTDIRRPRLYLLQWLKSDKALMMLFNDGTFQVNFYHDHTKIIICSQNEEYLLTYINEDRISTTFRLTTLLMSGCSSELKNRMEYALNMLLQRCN

Structure (SMILES)	IC50 [1] [nM]	IC50 [2] [nM]	IC50 [3] [nM]	also measured
CCC[C@@H]1C(=O)N(C)c2cnc(Nc3ccc(C(=O)NC4CCN(C)CC4)cc3OC)nc2N1C1CCCC1	8470	2580	9.9	Ratio IC50 (Homo sapiens): > 250
COC(=O)c1ccc(Nc2ncc3c(n2)N(C2CCCC2)[C@H](C)C(=O)N3C)c(OC2CCCC2)c1	933	253	457	
COc1cc(C(=O)NC2CCN(C)CC2)ccc1Nc1ncc2c(n1)N(C(C)C)[C@H](CC(C)C)C(=O)N2C		41900	218	
CN1CCC(NC(=O)c2ccc(Nc3ncc4c(n3)N(C3CCCC3)CC(=O)N4C)c(OC3CCCC3)c2)CC1	3540	690		
CC[C@@H]1C(=O)Nc2cnc(Nc3ccc(C(=O)NC4CCN(C)CC4)cc3OC)nc2N1C(C)C		> 10000	2620	Ratio IC50 (Homo sapiens): > 250
COc1cc(C(=O)NC2CCN(C)CC2)ccc1Nc1ncc2c(n1)N(C1CCCC1)CC(=O)N2C	26000	6630	54.1	
COc1cc(C(=O)NC2CCN(C)CC2)ccc1Nc1ncc2c(n1)N(C1CCOCC1)[C@H](CC(C)C)C(=O)N2C	> 50000	> 50000	322	
COc1cc(C(=O)NC2CCN(C)CC2)ccc1Nc1ncc2c(n1)N(C1CCCCC1)[C@H](C)C(=O)N2C	750	310	8.6	
COc1cc(C(=O)NCCc2ccccc2)ccc1Nc1ncc2c(n1)N(C1CCCC1)[C@H](C)C(=O)N2C	558	183	27	
CCC[C@@H]1C(=O)N(C)c2cnc(Nc3ccc(C(=O)NC4CCN(C)CC4)cc3OC3CCCC3)nc2N1C1CCCC1	1950	596	47	
CC[C@@H]1C(=O)N(C)c2cnc(Nc3ccc(C(=O)NC4CCN(C)CC4)cc3OC)nc2N1C(C)C		186	4	
CC[C@@H]1C(=O)N(C)c2cnc(Nc3ccc(C(=O)NC4CCN(C)CC4)cc3OC)nc2N1C1CCCCC1		650	4	
COc1cc(C(=O)NC2CCN(C)CC2)ccc1Nc1ncc2c(n1)N(C(C)C)[C@H](C)C(=O)N2C	978	421	25.2	
CC[C@@H]1C(=O)Nc2cnc(Nc3ccc(C(=O)NC4CCN(C)CC4)cc3OC)nc2N1C1CCCCC1		> 10000	37.2	Ratio IC50 (Homo sapiens): > 250

Molecules with a lower IC50 [2], results first:

IC50 [1] [nM]	IC50 [2] [nM]	IC50 [3] [nM]	Structure (SMILES)	also measured
560	109	9	COc1cc(C(=O)NC2CCNCC2)ccc1Nc1ncc2c(n1)N(C1CCCC1)[C@H](C)C(=O)N2C	
378	107	160	COc1cc(C(=O)NC2CCCCC2)ccc1Nc1ncc2c(n1)N(C1CCCC1)[C@H](C)C(=O)N2C	
229	107	8.7	COc1cc(C(=O)NC2CCN(C)CC2)ccc1Nc1ncc2c(n1)N(C1CCCC1)[C@@H](C)C(=O)N2C	
392	104	21	COc1cc(C(=O)NCCN(C)C)ccc1Nc1ncc2c(n1)N(C1CCCC1)[C@H](C)C(=O)N2C	
369	94	95	COc1cc(C(=O)N2CCCCC2)ccc1Nc1ncc2c(n1)N(C1CCCC1)[C@H](C)C(=O)N2C	
342	84	1.1	COc1cc(C(=O)NC2CCN(C)CC2)ccc1Nc1ncc2c(n1)N(C1CCCC1)[C@H](C)C(=O)N2C	Activity [4]: 0.3 to 0.5%; Activity [5]: 12%; Activity [6]: 0.3 to 0.5%; Activity [7]: 0.3 to 0.5%
245	59	127	C[C@H]1C(=O)N(C)c2cnc(Nc3ccc(C(=O)NC4CCN(C)CC4)cc3OC3CCCC3)nc2N1C1CCCC1	
102	28	40	C[C@@H]1C(=O)N(C)c2cnc(Nc3ccc(C(=O)NC4CCN(C)CC4)cc3OC3CCCC3)nc2N1C1CCCC1	Activity (MOLM-13): Active
